Data: PMC10948974 (Nature chemical biology, 2023)

Legend:
[1] = molecular target: MEK1–BRAF (Homo sapiens, UniProt Q02750); assay: Co-IP of MEK1 and FLAG-tagged BRAF from treated HEK293T cells; type: cell-based; conditions: 1 μM compound, 24 h
Outline: (§1)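 HEK293T cells (350,000/well) were transfected 24 h after seeding using Fugene HD. FLAG-BRAF or FLAG-KSR1 was given at 1 μg ml−1 for FLAG pulldown, or 0.5 μg ml−1 for endogenous MEK1 pulldown, each with 9 μg ml−1 carrier DNA. After 24 h, cells got 1 μM compound (0.1% DMSO) for 24 h. 100 μg of lysate was captured on anti-FLAG, anti-MEK1 or normal IgG beads (1 h, 4 °C), then eluted and western blotted for BRAF, MEK1 and FLAG.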

[2] = molecular target: MEK1–KSR1 (Homo sapiens, UniProt Q02750); assay: Co-IP of MEK1 and FLAG-tagged KSR1 from treated HEK293T cells; type: cell-based; conditions: 1 μM compound, 24 h
Outline: as §1

[3] = molecular target: 14–3–3–NL + MEK1 + BRAF-R509H (Homo sapiens, UniProt Q02750); assay: 14–3–3–NL NanoBRET assay with dimer mutant BRAF-R509H; type: binding; conditions: 14–3–3–NL–Tram-bo assay configuration
[4] = molecular target: 14–3–3–NL + MEK1 + CRAF-R401H (Homo sapiens, UniProt Q02750); assay: 14–3–3–NL NanoBRET assay with dimer mutant CRAF-R401H; type: binding; conditions: 14–3–3–NL–Tram-bo assay configuration
[5] = molecular target: 14–3–3–NL + MEK1 + KSR1-R665H (Homo sapiens, UniProt Q02750); assay: 14–3–3–NL NanoBRET assay with dimer mutant KSR1-R665H; type: binding; conditions: 14–3–3–NL–Tram-bo assay configuration
[6] = molecular target: MEK1–NL + BRAF-V600E (Homo sapiens, UniProt Q02750); assay: MEK1–NL NanoBRET coexpression assay with BRAF-V600E; type: binding; conditions: 1 μM Tram-bo

trametiglue
effect on MEK1–BRAF interaction (co-IP) [1]: stabilized | effect on MEK1–KSR1 interaction (co-IP) [2]: stabilized | change in potency, BRAF-R509H versus BRAF [3]: insensitive | change in potency, CRAF-R401H versus CRAF [4]: decrease in potency | change in potency, KSR1-R665H versus KSR1 [5]: decrease in potency

CNS(=O)(=O)Nc1nccc(Cc2c(C)c3ccc(Oc4ncccn4)cc3oc2=O)c1F [CH5126766]
decrease in potency (calculated Ki) with BRAF-V600E versus WT BRAF [6]: ~ 100 fold | effect on MEK1–BRAF interaction (co-IP) [1]: stabilized | effect on MEK1–KSR1 interaction (co-IP) [2]: stabilized | change in potency, BRAF-R509H versus BRAF [3]: insensitive

CC(=O)Nc1cccc(-n2c(=O)n(C3CC3)c(=O)c3c(Nc4ccc(I)cc4F)n(C)c(=O)c(C)c32)c1 [trametinib]
effect on MEK1–BRAF interaction (co-IP) [1]: specifically reduced | change in potency, BRAF-R509H versus BRAF [3]: insensitive | change in potency, KSR1-R665H versus KSR1 [5]: small but significant decrease in potency

O=C(c1ccc(F)c(F)c1Nc1ccc(I)cc1F)N1CC(O)([C@@H]2CCCCN2)C1 [cobimetinib]
change in potency, BRAF-R509H versus BRAF [3]: significant increase in potency | change in potency, KSR1-R665H versus KSR1 [5]: decrease in potency
